Results published in ChEMBL document CHEMBL1128497, “Synthesis and in vitro and in vivo antitumor activity of a series of trans platinum antitumor complexes” (J Med Chem, 1995).
Where “and” joins values, the source holds several entries; their conditions need not be identical. Equal entries are not always repeated. Calls of active or inactive are those of the source. The rule behind the calls is not given here.

Columns and labels:
Mus musculus [1] = assay: In Vivo Antitumor activity by ip administration against Murine ADJ/PC6 (sc) Plasmacytoma in mice; format: functional, organism-based; settings: Plasma
Method in brief: (§1)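 ADJ/PC6 plasmacytoma (or its cisplatin-resistant subline) was implanted sc as 1 mm3 fragments. On day 20 mice received a single ip injection of drug as a sonicated suspension in arachis oil, at halving doses. Ten days later tumors were dissected and weighed against controls. […] Therapeutic index is MTD/ED90, alongside LD50.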

SK-OV-3 = assay: In vitro antitumor activity against SK-OV-3 cell line.; format: functional, cell-based, Homo sapiens
Method in brief: (§2)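 Human ovarian carcinoma monolayers were grown in DMEM with 10% FCS, insulin and hydrocortisone under 10% CO2. Cells were seeded at 5 × 10^3–1 × 10^4 per well and left to attach overnight. Drugs were freshly dissolved in 0.9% saline (1 mM or 500 μM stocks) and added to quadruplicate wells for 96 h. Cell mass was read by SRB staining. IC50 values are means of at least two experiments.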

41M [2] = assay: In vitro antitumor activity against 41McisR cell line.; format: functional, cell-based, Homo sapiens; method in brief: as §2
Mus musculus [3] = assay: In Vivo Antitumor activity against the acquired cisplatin-resistant ADJ/PC6 Plasmacytoma (ADJ/PC6cisR) in mice; format: ADME, organism-based
A2780 [4] = assay: In vitro antitumor activity against A2780cisR cell line.; format: functional, cell-based, Homo sapiens; method in brief: as §2
CH1 [5] = assay: (§3) In vitro antitumor activity against CH1 cell line.; format: functional, cell-based, Homo sapiens; method in brief: as §2
[6] = In vivo antitumor activity by i.p. administration against murine ADJ/PC6 (sc) plasmacytoma.; format: ADME, organism-based; settings: mouse, ip
CH1 [7] = assay: In vitro antitumor activity against CH1cisR cell line.; format: functional, cell-based, Homo sapiens; method in brief: as §2
A2780 [8] = assay: In vitro antitumor activity against A2780 cell line.; format: functional, cell-based, Homo sapiens; method in brief: as §2
41M [9] = assay: In vitro antitumor activity against 41M cell line.; format: functional, cell-based, Homo sapiens; method in brief: as §2
Mus musculus [10] = assay: In Vivo Antitumor activity by ip administration against Murine ADJ/PC6 (sc) Plasmacytoma in mice; - = 90% tumor inhibition not obtained; format: functional, organism-based; settings: Plasma; method in brief: as §1
A2780 [11] = assay: Resistant factor determined between IC50 of resistant line to that of parental A2780 cell line; format: functional, cell-based; settings: Homo sapiens
Method in brief: (§4)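 Resistance factor is the IC50 in the cisplatin-resistant subline divided by the IC50 in its parent line. IC50s came from a 96 h SRB cytotoxicity assay run in quadruplicate wells.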

Mus musculus [12] = assay: Ability to inhibit Antitumor activity against PXN/109T/C Human Ovarian Cracinoma xenograft in mice at dose 4 mg/kg by ip administration; format: functional, organism-based; parameters: dose 4 mg/kg
Method in brief: (§5)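 Human ovarian carcinoma xenografts were grown subcutaneously in female Balb C nude mice. Tumors were measured weekly until they doubled their starting volume. Growth delay is the difference in doubling time between treated and control tumors.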

CH1 [13] = assay: Resistant factor, determined between IC50 of resistant line to that of CHcisR cell line; format: functional, cell-based; settings: Homo sapiens; CH1cisR; method in brief: as §4
41M [14] = assay: Resistant factor was determined between IC50 of cisplatin-resistant human tumor cell lines to that of […] cell line; format: functional, cell-based; method in brief: as §4
Mus musculus [15] = assay: Ability to inhibit Antitumor activity against PXN/109T/CC Human Ovarian Cracinoma xenograft in mice at dose 50 mg/kg by ip administration; format: functional, organism-based; parameters: dose 50 mg/kg; method in brief: as §5
Mus musculus [16] = assay: Ability to inhibit Antitumor activity against PXN/109T/CC Human Ovarian Cracinoma xenograft in mice at dose 8 mg/kg by ip administration; format: functional, organism-based; parameters: dose 8 mg/kg; method in brief: as §5
Mus musculus [17] = assay: Ability to inhibit Antitumor activity against PXN/109T/C Human Ovarian Cracinoma xenograft in mice at dose 20 mg/kg by ip administration; format: functional, organism-based; parameters: dose 20 mg/kg; method in brief: as §5
CH1 [18] = assay: as §3; format: functional, cell-based, Homo sapiens; method in brief: as §2; remark: listed apart in the source
Mus musculus [19] = assay: Ability to inhibit Antitumor activity against PXN/109T/C Human Ovarian Cracinoma xenograft in mice at dose 10 mg/kg by ip administration; format: functional, organism-based; parameters: dose 10 mg/kg; method in brief: as §5
Mus musculus [20] = assay: Ability to inhibit Antitumor activity against PXN/109T/CC Human Ovarian Cracinoma xenograft in mice at dose 2 mg/kg by ip administration; format: functional, organism-based; parameters: dose 2 mg/kg; method in brief: as §5
Mus musculus [21] = assay: Ability to inhibit Antitumor activity against OVCAR-3 Human Ovarian Cracinoma xenograft in mice at dose 2 mg/kg by ip administration; format: functional, organism-based; parameters: dose 2 mg/kg; method in brief: as §5
Mus musculus [22] = assay: Ability to inhibit Antitumor activity against PXN/109T/C Human Ovarian Cracinoma xenograft in mice at dose 2 mg/kg by ip administration; format: functional, organism-based; parameters: dose 2 mg/kg; method in brief: as §5
Mus musculus [23] = assay: Ability to inhibit Antitumor activity against OVCAR-3 Human Ovarian Cracinoma xenograft in mice at dose 4 mg/kg by ip administration; format: functional, organism-based; parameters: dose 4 mg/kg; method in brief: as §5
Mus musculus [24] = assay: Ability to inhibit Antitumor activity against PXN/100 Human Ovarian Cracinoma xenograft in mice at dose 2 mg/kg by ip administration; format: functional, organism-based; parameters: dose 2 mg/kg; method in brief: as §5
Mus musculus [25] = assay: Ability to inhibit Antitumor activity against HX/110 Human Ovarian Cracinoma xenograft in mice at dose 2 mg/kg by ip administration; format: functional, organism-based; parameters: dose 2 mg/kg; method in brief: as §5
Mus musculus [26] = assay: Ability to inhibit Antitumor activity against PXN/100 Human Ovarian Cracinoma xenograft in mice at dose 4 mg/kg by ip administration; format: functional, organism-based; parameters: dose 4 mg/kg; method in brief: as §5
Mus musculus [27] = assay: Ability to inhibit Antitumor activity against SKOV-3 Human Ovarian Cracinoma xenograft in mice at dose 4 mg/kg by ip administration; format: functional, organism-based; parameters: dose 4 mg/kg; method in brief: as §5

| Substance | ED90 (Mus musculus [1]) | IC50 (SK-OV-3) | IC50 (41M [2]) | IC50 (A2780 [4]) | IC50 (CH1 [5]) | LD50 [6] | IC50 (CH1 [7]) | IC50 (A2780 [8]) | IC50 (41M [9]) | RF (A2780 [11]) | RF (CH1 [13]) | RF (41M [14]) | further results |
| --- | --- | --- | --- | --- | --- | --- | --- | --- | --- | --- | --- | --- | --- |
| AMMONIO(DICHLORO)PLATINUM(CYCLOHEXYL)AMMONIUM | 1.4 mg/kg | – | – | – | – | – | – | – | – | – | – | – | – |
| CISPLATIN [listing 1 of 2 here] | – | 4.4 µM | 1.2 µM | 5.2 µM | 0.11 µM | 11.3 mg/kg | 0.71 µM | 0.33 µM | 0.26 µM | – | – | – | LD50 (Mus musculus [3]): 11 mg/kg |
| CISPLATIN [listing 2 of 2 here] | 1.6 mg/kg | – | – | – | – | – | – | – | – | – | – | – | – |
| TRANSPLATIN | – | – | – | – | – | – | – | – | – | – | – | – | ED90 (Mus musculus [10]): inactive |
| trans-Amminetetrachloro(quinuclidine)-platinium (IV) | – | – | – | – | – | – | – | – | – | 1.1 | 1 | 1 | Growth delay (Mus musculus [12]): 0 days |
| trans-a,f-Dichloro-b,d-bis(cyclohexylamine)-c,e-dihydroxo-platinium (IV) | 40 mg/kg | – | – | – | – | – | – | – | – | 4 | 1.1 | 1.5 | Growth delay (Mus musculus [15]): 1.8 days |
| trans-a-Ammine-b,d-dichloro-c,e-dihydrooxy-f-(Morphiline)-platinium (IV) | 94 mg/kg | – | – | – | – | – | – | – | – | 4.3 | 1.6 | 2.1 | – |
| trans-a-Ammine-b,d-dichloro-c,e-dihydrooxy-f-(cyclopentylamine)-platinium (IV) [listing 1 of 2 here] | – | 7 µM | 1.3 µM | 5.2 µM | 1.1 µM | 15 mg/kg | 1.9 µM | 0.95 µM | 1.1 µM | – | – | – | – |
| trans-a-Ammine-b,d-dichloro-c,e-dihydrooxy-f-(cyclopentylamine)-platinium (IV) [listing 2 of 2 here] | 2.5 mg/kg | – | – | – | – | – | – | – | – | 5.5 | 1.7 | 1.2 | – |
| trans-a-Ammine-b,d-dichloro-c,e-dihydroxo-f-(1,1,3,3-tetramethyl butylamine)-platinium (IV) [listing 1 of 2 here] | – | 1.8 µM | 1 µM | 2.2 µM | 0.36 µM | 29 mg/kg | 0.55 µM | 0.4 µM | 0.48 µM | – | – | – | – |
| trans-a-Ammine-b,d-dichloro-c,e-dihydroxo-f-(1,1,3,3-tetramethyl butylamine)-platinium (IV) [listing 2 of 2 here] | 9.6 mg/kg | – | – | – | – | – | – | – | – | 5.5 | 1.5 | 2.1 | – |
| trans-a-Ammine-b,d-dichloro-c,e-dihydroxo-f-(N-methylcyclohexylamine)-platinium (IV) [listing 1 of 2 here] | – | 6.9 µM | 1.6 µM | 5 µM | 1.3 µM | 29 mg/kg | 2.9 µM | 1.3 µM | 2.3 µM | – | – | – | – |
| trans-a-Ammine-b,d-dichloro-c,e-dihydroxo-f-(N-methylcyclohexylamine)-platinium (IV) [listing 2 of 2 here] | 9.4 mg/kg | – | – | – | – | – | – | – | – | 3.7 | 2.2 | 0.7 | Growth delay (Mus musculus [16]): 1.1 days |
| trans-a-Ammine-b,d-dichloro-c,e-dihydroxo-f-(exo-2-aminonorbornane)-platinium (IV) [listing 1 of 2 here] | – | 4.4 µM | 1.5 µM | 3 µM | 1.4 µM | 17.5 mg/kg | 1.7 µM | 0.25 µM | 1.4 µM | – | – | – | – |
| trans-a-Ammine-b,d-dichloro-c,e-dihydroxo-f-(exo-2-aminonorbornane)-platinium (IV) [listing 2 of 2 here] | 4.9 mg/kg | – | – | – | – | – | – | – | – | 12 | 1.2 | 1 | – |
| trans-a-Ammine-b,d-dichloro-c,e-dihydroxy-f-(benzylamine)-platinium (IV) [listing 1 of 2 here] | – | 8.2 µM | 1.3 µM | 4.2 µM | 1.1 µM | 71 mg/kg | 1.9 µM | 1.1 µM | 1.3 µM | – | – | – | – |
| trans-a-Ammine-b,d-dichloro-c,e-dihydroxy-f-(benzylamine)-platinium (IV) [listing 2 of 2 here] | 22 mg/kg | – | – | – | – | – | – | – | – | 4 | 1.7 | 1 | Growth delay (Mus musculus [17]): 8.3 days |
| trans-a-ammine-b,d-dichloro-f-(2-methyl1-2-propylamine)-c,e-dihydroxoplatinium (IV) [listing 1 of 2 here] | – | 34 µM and 4.7 µM | 8 µM and 0.9 µM | 8.5 µM and 4.2 µM | 0.74 µM | 35.5 mg/kg and 35 mg/kg | 3.4 µM and 1.62 µM | 0.8 µM and 0.21 µM | 4.5 µM and 1.1 µM | – | – | – | IC50 (CH1 [18]): 1.1 µM |
| trans-a-ammine-b,d-dichloro-f-(2-methyl1-2-propylamine)-c,e-dihydroxoplatinium (IV) [listing 2 of 2 here] | 4.9 mg/kg and 4.7 mg/kg | – | – | – | – | – | – | – | – | – | – | – | Growth delay (Mus musculus [19]): 13.4 days |
| trans-a-ammine-b,d-dichloro-f-(2-propylamine)-c,e-dihydroxoplatinium (IV) | – | 9.2 µM and 30.5 µM | 4.6 µM and 9.2 µM | 4.7 µM and 7.2 µM | 2.4 µM and 1.4 µM | 18 mg/kg and 35 mg/kg | 5.5 µM and 4.9 µM | 0.54 µM and 0.99 µM | 3.2 µM and 3.9 µM | – | – | – | – |
| trans-a-ammine-b,d-dichloro-f-(cyclohexylamine)-c,e-bis-(ethylcarbamato)platinium (IV) | 185 mg/kg | – | – | – | – | – | – | – | – | 3.3 | 1.2 | 0.7 | – |
| trans-a-ammine-b,d-dichloro-f-(cyclohexylamine)-c,e-dihydroxoplatinium (IV) | – | – | – | – | – | – | – | – | – | – | – | – | Growth delay (Mus musculus [20]): 5.4 days; Growth delay (Mus musculus [21]): 12 days; Growth delay (Mus musculus [22]): 17 days; Growth delay (Mus musculus [23]): 16.8 days; Growth delay (Mus musculus [24]): 23.9 days; Growth delay (Mus musculus [25]): 25.5 days; Growth delay (Mus musculus [26]): 63.7 days; Growth delay (Mus musculus [27]): 7 days |
